Legend:
PM1 = test: Induction of gp120 conformational change in R5 tropic Human immunodeficiency virus 1 subtype B isolate JR-FL infected in human PM1 cells assessed as binding of anti-HIV1 mAb 4C11 measuring mean fluorescence intensity at 100 uM preincubated for 15 mins by FACS analysis using antibody staining (reference value: 14.94 fluorescence intensity); format: cell-based
Outline: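 Env-expressing PM1 cells were pretreated with the CD4 mimic, then stained with the CD4-induced anti-envelope mAb 4C11 at 4 °C for 15 min. Cells were washed in PBS and detected with FITC-conjugated goat anti-human IgG. The read-out was flow cytometry on gated PM1 cells, giving the mean fluorescence intensity of 4C11. Anti-human CD19 served as the control antibody. Data are representative of at least two independent experiments.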

[1] = system: Human immunodeficiency virus 1; test: Antiviral activity against R5 tropic HIV1 YTA infected in human TZM-bl cells assessed as beta-galactosidase activity preincubated for 15 mins before infection measured after 2 days by single-round assay using luminometry; format: functional, organism-based; details: Human immunodeficiency virus 1, YTA
Outline: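 Single-round infection of TZM-bl cells with R5 YTA virus; beta-galactosidase read as relative light units; IC50 = concentration giving 50% reduction vs virus control wells; mean of at least three independent experiments.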

[2] = Selectivity index, ratio of CC50 for mock-infected human PM1 cells expressing CCR5 to IC50 for R5 tropic HIV1 YTA infected in human TZM-bl cells; format: functional
Outline: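 SI calculated as CC50 (WST-8 viability, mock-infected PM1/CCR5 cells) divided by IC50 (beta-galactosidase reduction after single-round YTA infection of TZM-bl cells).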

[3] = Cytotoxicity against mock-infected human PM1 cells expressing CCR5 by WST-8 assay; format: cell-based
Outline: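 Viability of mock-infected PM1/CCR5 cells determined by WST-8; CC50 = concentration reducing viability by half; mean of at least three independent experiments.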

[4] = system: Human immunodeficiency virus 1; test: Antiviral activity against HIV1 infected in human PM1 cells expressing CCR5 assessed as inhibition of virus-induced cytopathogenicity by multi-round assay; format: functional, organism-based; details: Human immunodeficiency virus 1, PM1
Outline: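 HIV-1-induced cytopathogenicity measured in PM1/CCR5 cells over multiple rounds of infection; IC50 from inhibition of cytopathic effect; mean of at least three independent experiments.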

[5] = Ratio of compound CC50 to NBD-556 CC50 for mock-infected human PM1 cells expressing CCR5 by WST-8 assay; format: ADME, cell-based

O=C(Nc1ccc(Cl)cc1)C(=O)NC1CCN(C(=O)c2ccccc2)CC1
Flu intensity (PM1): 17.8 | IC50 [1]: 5.1 µM

O=C(Nc1ccc(Cl)cc1)C(=O)NC1CCN(C(=O)Nc2ccccc2)CC1
Ratio CC50/IC50 [2]: 0.56 | CC50 [3]: 6.2 µM | IC50 [1]: 11 µM

O=C(Nc1ccc(Cl)cc1)C(=O)Nc1ccc(Br)cc1
CC50 [3]: > 500 µM | IC50 [1]: > 100 µM

N=C(N)N1CCC(NC(=O)C(=O)Nc2ccc(Cl)cc2)CC1.O=C(O)C(F)(F)F
Flu intensity (PM1): 20.9 | Ratio CC50/IC50 [2]: 12 | CC50 [3]: 72 µM | IC50 [1]: 6.1 µM

O=C(NCCc1ccccn1)C(=O)Nc1ccc(Cl)cc1
Flu intensity (PM1): 15.4 | Ratio CC50/IC50 [2]: 24 | CC50 [3]: 480 µM | IC50 [1]: 19.8 µM

O=C(Nc1ccc(Cl)cc1)C(=O)NC1CCNCC1
Flu intensity (PM1): 20.5 | Ratio CC50/IC50 [2]: 7.3 | CC50 [3]: 51 µM | IC50 [1]: 7 µM

O=C(Nc1ccc(F)cc1)C(=O)Nc1ccc(Cl)cc1
Flu intensity (PM1): 15.2 | Ratio CC50/IC50 [2]: >160 | CC50 [3]: > 500 µM | IC50 [1]: 3.1 µM

CC1(C)CC(NC(=O)C(=O)Nc2ccc(Cl)cc2)CC(C)(C)N1
Flu intensity (PM1): 23.1 | IC50 [4]: 0.9 µM | Ratio CC50/IC50 [2]: 57 | CC50 [3]: 35 µM | IC50 [1]: 0.61 µM

O=C(Nc1ccc(Cl)cc1)C(=O)Nc1ccc(Cl)cc1
CC50 [3]: > 500 µM | IC50 [1]: > 100 µM

O=C(Nc1ccc(Cl)cc1)C(=O)NC1CC2(CCCCC2)NC2(CCCCC2)C1 (configuration not stated)
Flu intensity (PM1): 22.2 | IC50 [4]: 0.56 µM | selectivity ratio [5]: 4 | Ratio CC50/IC50 [2]: 176 | CC50 [3]: 120 µM | IC50 [1]: 0.68 µM

Cc1ccc(NC(=O)C(=O)NC2CC(C)(C)NC(C)(C)C2)cc1
Ratio CC50/IC50 [2]: 31 | CC50 [3]: 260 µM | IC50 [1]: 8.4 µM

NC(=O)N1CCC(NC(=O)C(=O)Nc2ccc(Cl)cc2)CC1
Flu intensity (PM1): 16 | Ratio CC50/IC50 [2]: 37 | CC50 [3]: 310 µM | IC50 [1]: 8.3 µM

NC(=S)N1CCC(NC(=O)C(=O)Nc2ccc(Cl)cc2)CC1
Flu intensity (PM1): 20.2 | Ratio CC50/IC50 [2]: 7.6 | CC50 [3]: 42 µM | IC50 [1]: 5.5 µM
